Measurements taken from ChEMBL document CHEMBL4219116, “Adenosine analogs bearing phosphate isosteres as human MDO1 ligands” (Bioorg Med Chem, 2018).
pKd: −log10 of the molar value. The source made the active and inactive calls. The calls are words filed in the database; no cut-off is given here.

How the values were obtained:
[1] = molecular target: T1, ADP-ribose glycohydrolase MACROD1 (Homo sapiens) (UniProt Q9BQ69); experiment: Binding affinity to human MDO1 assessed as change in melting temperature by DSF method
T1 sequence (whole entry): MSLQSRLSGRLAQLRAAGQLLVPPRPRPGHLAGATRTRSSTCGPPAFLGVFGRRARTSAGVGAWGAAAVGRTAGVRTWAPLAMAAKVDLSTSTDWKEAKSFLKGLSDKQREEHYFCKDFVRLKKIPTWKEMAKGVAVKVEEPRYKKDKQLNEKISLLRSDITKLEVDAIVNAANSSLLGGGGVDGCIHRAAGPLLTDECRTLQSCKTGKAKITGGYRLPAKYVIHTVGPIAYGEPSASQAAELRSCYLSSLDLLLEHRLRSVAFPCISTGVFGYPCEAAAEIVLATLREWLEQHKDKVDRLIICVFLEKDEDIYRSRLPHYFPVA
Method in brief: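 Thermal shift read-out: a hydrophobic reporter dye binds the exposed protein core as the protein denatures with rising temperature. ΔTm is taken as the stabilization by ligand.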

[2] = molecular target: T1, ADP-ribose glycohydrolase MACROD1 (Homo sapiens); experiment: Inhibition of recombinant human N-terminal His6-tagged MDO1 (58 to 325 residues) expressed in Escherichia coli Rosetta2 (DE3) using mono-biotin-ADP-ribosylated SRPK2 as substrate after 16 hrs by Western blot analysis
Method in brief: (§1)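 Substrate was SRPK2 mono-biotin-ADP-ribosylated by ARTD10. 2 μM substrate, 2 μM MDO1 and 0.8–1 mM compound were incubated 16 h in 25 mM HEPES pH 7.5, 100 mM NaCl. The reaction was stopped with Laemmli buffer at 95 °C for 5 min, then run on SDS-PAGE and blotted. Detection used streptavidin-HRP with chemiluminescence. Readout was qualitative, against SRPK2-alone and no-inhibitor controls.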

[3] = molecular target: T1, ADP-ribose glycohydrolase MACROD1 (Homo sapiens); experiment: Inhibition of recombinant human N-terminal His6-tagged MDO1 (58 to 325 residues) expressed in Escherichia coli Rosetta2 (DE3) at 0.8 mM using mono-biotin-ADP-ribosylated SRPK2 as substrate after 16 hrs by Western blot analysis; method in brief: as §1
[4] = molecular target: T1, ADP-ribose glycohydrolase MACROD1 (Homo sapiens); experiment: Inhibition of recombinant human N-terminal His6-tagged MDO1 (58 to 325 residues) expressed in Escherichia coli Rosetta2 (DE3) at 1 mM using mono-biotin-ADP-ribosylated SRPK2 as substrate after 16 hrs by Western blot analysis; method in brief: as §1
[5] = molecular target: T1, ADP-ribose glycohydrolase MACROD1 (Homo sapiens); experiment: Inhibition of recombinant human N-terminal His6-tagged MDO1 (58 to 325 residues) expressed in Escherichia coli Rosetta2 (DE3) at 6.6 mM using mono-ADP-ribosylated SRPK2 as substrate after 1 hr 20 mins by Alphascreen assay
Method in brief: (§2)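 AlphaScreen hydrolysis assay run in quadruplicate, with compound from 6.6 mM to 0.66 μM in half-log dilutions. MDO1 or MDO2 (800 nM final) was added, then mono-ADP-ribosylated SRPK2 (50 nM final), and incubated 1 h 20 min at room temperature. Acceptor/donor beads (5 μg/ml final) were added for 3 h in the dark before reading luminescence.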

[6] = molecular target: T2, ADP-ribose glycohydrolase MACROD2 (Homo sapiens) (UniProt A1Z1Q3); experiment: Inhibition of recombinant MDO2 (7 to 243 residues) (unknown origin) expressed in Escherichia coli Rosetta2 (DE3) at 6.6 mM using mono-ADP-ribosylated SRPK2 as substrate after 1 hr 20 mins by Alphascreen assay; method in brief: as §2
T2 sequence (whole entry): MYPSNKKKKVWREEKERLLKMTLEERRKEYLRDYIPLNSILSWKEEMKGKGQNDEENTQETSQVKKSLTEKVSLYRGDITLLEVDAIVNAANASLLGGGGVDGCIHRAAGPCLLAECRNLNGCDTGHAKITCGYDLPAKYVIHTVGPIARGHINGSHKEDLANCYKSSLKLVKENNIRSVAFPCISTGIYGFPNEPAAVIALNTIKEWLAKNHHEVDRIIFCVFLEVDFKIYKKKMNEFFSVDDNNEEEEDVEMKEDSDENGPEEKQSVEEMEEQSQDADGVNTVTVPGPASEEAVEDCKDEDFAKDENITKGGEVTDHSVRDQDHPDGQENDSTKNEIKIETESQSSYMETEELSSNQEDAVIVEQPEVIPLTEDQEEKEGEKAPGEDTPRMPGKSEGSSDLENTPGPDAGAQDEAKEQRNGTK

[7] = molecular target: T3, ADP-ribose glycohydrolase MACROD1 (Homo sapiens, UniProt Q9BQ69); experiment: Binding affinity to human MDO1 by ITC
T3 sequence (Q9BQ69 whole entry): T1 sequence (whole entry)

Structure (SMILES)	inhibition [3]	inhibition [4]	other results
Nc1ncnc2c1ncn2[C@@H]1O[C@H](COP(=O)(O)O)[C@@H](O)[C@H]1O	–	–	ΔTm [1]: < 1 °C; inhibition [2]: inactive
Nc1ncnc2c1ncn2[C@@H]1O[C@H](COP(=O)(O)OP(=O)(O)O)[C@@H](O)[C@H]1O	–	–	ΔTm [1]: < 1 °C; inhibition [2]: inactive
Nc1ncnc2c1ncn2[C@@H]1O[C@H](CNc2c(Nc3cccc([N+](=O)[O-])c3)c(=O)c2=O)[C@@H](O)[C@H]1O	inactive	–	–
Nc1ncnc2c1ncn2C1OC(CNC(=O)[C@H](CC(=O)O)NC(=O)OCC2c3ccccc3-c3ccccc32)[C@@H](O)C1O (single isomer, unassigned)	–	inactive	–
CCCCNc1c(NC[C@H]2O[C@@H](n3cnc4c(N)ncnc43)[C@H](O)[C@@H]2O)c(=O)c1=O	inactive	–	–
COc1ccc(CNc2c(NC[C@H]3O[C@@H](n4cnc5c(N)ncnc54)[C@H](O)[C@@H]3O)c(=O)c2=O)cc1	–	inactive	–
Nc1ncnc2c1ncn2[C@@H]1O[C@H](CNc2c(NCc3ccc(F)cc3)c(=O)c2=O)[C@@H](O)[C@H]1O	inactive	–	–
Nc1ncnc2c1ncn2C1OC(CNC(=O)Cc2nnn[nH]2)[C@@H](O)[C@H]1O (single isomer, unassigned)	–	inactive	–
Nc1ncnc2c1ncn2[C@@H]1O[C@H](COP(=O)(O)OP(=O)(O)OC[C@@H]2O[C@H](O)[C@@H](O)[C@H]2O)[C@@H](O)[C@H]1O	–	–	ΔTm [1]: 5 °C; pKd [7]: 6.05; inhibition [2]: Active

More lines, main results first:

inhibition [3]	inhibition [4]	Structure (SMILES)	other results
–	inactive	Nc1ncnc2c1ncn2[C@@H]1O[C@H](CNc2c(NCc3ccccc3)c(=O)c2=O)[C@@H](O)[C@H]1O	–
–	inactive	Nc1ncnc2c1ncn2C1OC(CNC(=O)[C@@H](N)CO)[C@@H](O)C1O (single isomer, unassigned)	–
inactive	–	Nc1ncnc2c1ncn2[C@@H]1O[C@H](CNc2c(Nc3cccc(O)c3)c(=O)c2=O)[C@@H](O)[C@H]1O	–
Active	–	Nc1ncnc2c1ncn2C1OC(CNC(=O)[C@H](CO)NC(=O)OCC2c3ccccc3-c3ccccc32)[C@@H](O)C1O (single isomer, unassigned)	inhibition [5]: inactive; inhibition [6]: inactive
–	Active	Cc1ccc(CNc2c(NC[C@H]3O[C@@H](n4cnc5c(N)ncnc54)[C@H](O)[C@@H]3O)c(=O)c2=O)cc1	inhibition [5]: inactive; inhibition [6]: inactive
–	inactive	Nc1ncnc2c1ncn2C1OC(CNC(=O)CSc2nnnn2-c2ccccc2)[C@@H](O)[C@H]1O (single isomer, unassigned)	–
